From ChEMBL document CHEMBL5303300, “EUbOPEN Chemogenomics Library - Multiplex” (2023)
Where “and” joins values, the source holds several entries; their conditions need not be identical. Identical values can stand only once.

Tests used:
Format in all cases: toxicity, cell-based
[1] = test system: HEK-293T; test: Multiplex assay against HEK293T; settings: human, number of replicates 2
In short: (§1)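 Phenotypes for tubulin, mitochondrial mass and membrane permeability are expressed as per cents of healthy-nucleus cells. Cells were stained live at seeding with Hoechst33342, BioTracker Green Microtubule Cytoskeleton Dye, MitoTracker Red and Annexin V Alexa Fluor 680, then imaged after compound addition on a CQ1 microscope at 37°C and 5% CO2. Machine-learning gating in CellPathfinder separated Hoechst high-intensity objects from normal cells, divided normal cells by nuclear state (healthy, pyknosed, fragmented) and divided pyknosed cells into mitotic or apoptotic.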

[2] = test system: U2OS; test: Multiplex assay against U2OS; settings: human, number of replicates 2; in short: as §1
[3] = test system: Fibroblast; test: Multiplex assay against human fibroblast; settings: number of replicates 2; in short: as §1
[4] = 12 h, 1 µM, compound concentration 1 uM
[5] = 12 h, 10 µM, compound concentration 10 uM
[6] = 24 h, 1 µM, compound concentration 1 uM
[7] = 24 h, 10 µM, compound concentration 10 uM
[8] = 48 h, 1 µM, compound concentration 1 uM
[9] = 48 h, 10 µM, compound concentration 10 uM

Compound: CN(C)CCCNc1ccnc(Nc2cccc(Cl)c2)n1
- Population Apoptotic (%) [1, 4]: 33% and 44%
- Population Fragmented Nuclei (%) [1, 4]: 2% and 3%
- Population Healthy Nuclei (%) [1, 4]: 86% and 87%
- Population Hoechst High Intensity Objects (%) [1, 4]: 6% and 7%
- Population Membrane Permeable-Phenotype (%) [1, 4]: 5% and 4%
- Population Mitochondria Different-Phenotype (%) [1, 4]: 17% and 13%
- Population Mitotic Cells (%) [1, 4]: 66% and 55%
- Population Normal (%) [1, 4]: 93% and 92%
- Population Pyknosed Nuclei (%) [1, 4]: 10% and 8%
- Population Tubulin-Different-Phenotype (%) [1, 4]: 51% and 48%
- Total Cell Count [1, 4]: 626 and 658
- Population Apoptotic (%) [1, 5]: 52% and 65%
- Population Fragmented Nuclei (%) [1, 5]: 4% and 3%
- Population Healthy Nuclei (%) [1, 5]: 87% and 88%
- Population Hoechst High Intensity Objects (%) [1, 5]: 10% and 11%
- Population Membrane Permeable-Phenotype (%) [1, 5]: 3% and 2%
- Population Mitochondria Different-Phenotype (%) [1, 5]: 37% and 32%
- Population Mitotic Cells (%) [1, 5]: 47% and 34%
- Population Normal (%) [1, 5]: 89% and 88%
- Population Pyknosed Nuclei (%) [1, 5]: 8%
- Population Tubulin-Different-Phenotype (%) [1, 5]: 79% and 75%
- Total Cell Count [1, 5]: 466 and 581
- Population Apoptotic (%) [1, 6]: 26% and 29%
- Population Fragmented Nuclei (%) [1, 6]: 3% and 4%
- Population Healthy Nuclei (%) [1, 6]: 89%
- Population Hoechst High Intensity Objects (%) [1, 6]: 6%
- Population Membrane Permeable-Phenotype (%) [1, 6]: 5% and 3%
- Population Mitochondria Different-Phenotype (%) [1, 6]: 5% and 4%
- Population Mitotic Cells (%) [1, 6]: 73% and 70%
- Population Normal (%) [1, 6]: 93%
- Population Pyknosed Nuclei (%) [1, 6]: 7% and 6%
- Population Tubulin-Different-Phenotype (%) [1, 6]: 31% and 30%
- Total Cell Count [1, 6]: 950 and 963
- Population Apoptotic (%) [1, 7]: 43% and 66%
- Population Fragmented Nuclei (%) [1, 7]: 3% and 4%
- Population Healthy Nuclei (%) [1, 7]: 92% and 90%
- Population Hoechst High Intensity Objects (%) [1, 7]: 7% and 14%
- Population Membrane Permeable-Phenotype (%) [1, 7]: 6% and 3%
- Population Mitochondria Different-Phenotype (%) [1, 7]: 32% and 35%
- Population Mitotic Cells (%) [1, 7]: 56% and 33%
- Population Normal (%) [1, 7]: 92% and 85%
- Population Pyknosed Nuclei (%) [1, 7]: 4% and 5%
- Population Tubulin-Different-Phenotype (%) [1, 7]: 79% and 83%
- Total Cell Count [1, 7]: 546 and 605
- Population Apoptotic (%) [1, 8]: 14% and 10%
- Population Fragmented Nuclei (%) [1, 8]: 11% and 8%
- Population Healthy Nuclei (%) [1, 8]: 86% and 87%
- Population Hoechst High Intensity Objects (%) [1, 8]: 9% and 8%
- Population Membrane Permeable-Phenotype (%) [1, 8]: 5% and 3%
- Population Mitochondria Different-Phenotype (%) [1, 8]: 0%
- Population Mitotic Cells (%) [1, 8]: 85% and 89%
- Population Normal (%) [1, 8]: 90% and 91%
- Population Pyknosed Nuclei (%) [1, 8]: 2% and 3%
- Population Tubulin-Different-Phenotype (%) [1, 8]: 15% and 17%
- Total Cell Count [1, 8]: 2534 and 2133
- Population Fragmented Nuclei (%) [1, 9]: 6% and 5%
- Population Healthy Nuclei (%) [1, 9]: 89% and 88%
- Population Hoechst High Intensity Objects (%) [1, 9]: 6% and 9%
- Population Membrane Permeable-Phenotype (%) [1, 9]: 6% and 5%
- Population Mitochondria Different-Phenotype (%) [1, 9]: 8% and 10%
- Population Mitotic Cells (%) [1, 9]: 86% and 42%
- Population Normal (%) [1, 9]: 93% and 90%
- Population Pyknosed Nuclei (%) [1, 9]: 3% and 5%
- Population Tubulin-Different-Phenotype (%) [1, 9]: 52%
- Total Cell Count [1, 9]: 814 and 883
- Population Apoptotic (%) [2, 4]: 60% and 50%
- Population Fragmented Nuclei (%) [2, 4]: 6% and 5%
- Population Healthy Nuclei (%) [2, 4]: 84% and 82%
- Population Hoechst High Intensity Objects (%) [2, 4]: 0%
- Population Membrane Permeable-Phenotype (%) [2, 4]: 0%
- Population Mitochondria Different-Phenotype (%) [2, 4]: 0%
- Population Mitotic Cells (%) [2, 4]: 39% and 50%
- Population Normal (%) [2, 4]: 100%
- Population Pyknosed Nuclei (%) [2, 4]: 9% and 11%
- Population Tubulin-Different-Phenotype (%) [2, 4]: 70% and 42%
- Population Apoptotic (%) [2, 5]: 50%
- Population Fragmented Nuclei (%) [2, 5]: 11% and 17%
- Population Healthy Nuclei (%) [2, 5]: 79% and 67%
- Population Hoechst High Intensity Objects (%) [2, 5]: 0%
- Population Membrane Permeable-Phenotype (%) [2, 5]: 4% and 5%
- Population Mitochondria Different-Phenotype (%) [2, 5]: 4% and 5%
- Population Mitotic Cells (%) [2, 5]: 50%
- Population Normal (%) [2, 5]: 100%
- Population Pyknosed Nuclei (%) [2, 5]: 9% and 14%
- Population Tubulin-Different-Phenotype (%) [2, 5]: 52% and 42%
- Population Apoptotic (%) [2, 6]: 66% and 82%
- Population Fragmented Nuclei (%) [2, 6]: 2% and 4%
- Population Healthy Nuclei (%) [2, 6]: 91% and 88%
- Population Hoechst High Intensity Objects (%) [2, 6]: 0%
- Population Membrane Permeable-Phenotype (%) [2, 6]: 0% and 2%
- Population Mitochondria Different-Phenotype (%) [2, 6]: 0% and 1%
- Population Mitotic Cells (%) [2, 6]: 33% and 17%
- Population Normal (%) [2, 6]: 100%
- Population Pyknosed Nuclei (%) [2, 6]: 6% and 7%
- Population Tubulin-Different-Phenotype (%) [2, 6]: 51% and 74%
- Population Apoptotic (%) [2, 7]: 38% and 33%
- Population Fragmented Nuclei (%) [2, 7]: 14% and 22%
- Population Healthy Nuclei (%) [2, 7]: 67% and 54%
- Population Hoechst High Intensity Objects (%) [2, 7]: 0%
- Population Membrane Permeable-Phenotype (%) [2, 7]: 2% and 6%
- Population Mitochondria Different-Phenotype (%) [2, 7]: 6% and 3%
- Population Mitotic Cells (%) [2, 7]: 61% and 66%
- Population Normal (%) [2, 7]: 100%
- Population Pyknosed Nuclei (%) [2, 7]: 18% and 22%
- Population Tubulin-Different-Phenotype (%) [2, 7]: 64% and 48%
- Population Apoptotic (%) [2, 8]: 70% and 78%
- Population Fragmented Nuclei (%) [2, 8]: 5% and 3%
- Population Healthy Nuclei (%) [2, 8]: 81% and 89%
- Population Hoechst High Intensity Objects (%) [2, 8]: 0%
- Population Membrane Permeable-Phenotype (%) [2, 8]: 0% and 1%
- Population Mitochondria Different-Phenotype (%) [2, 8]: 0%
- Population Mitotic Cells (%) [2, 8]: 30% and 21%
- Population Normal (%) [2, 8]: 100% and 99%
- Population Pyknosed Nuclei (%) [2, 8]: 13% and 7%
- Population Tubulin-Different-Phenotype (%) [2, 8]: 56% and 80%
- Population Apoptotic (%) [2, 9]: 94% and 73%
- Population Fragmented Nuclei (%) [2, 9]: 15% and 14%
- Population Healthy Nuclei (%) [2, 9]: 47% and 50%
- Population Hoechst High Intensity Objects (%) [2, 9]: 3% and 1%
- Population Membrane Permeable-Phenotype (%) [2, 9]: 12% and 5%
- Population Mitochondria Different-Phenotype (%) [2, 9]: 4% and 5%
- Population Normal (%) [2, 9]: 96% and 98%
- Population Pyknosed Nuclei (%) [2, 9]: 37% and 34%
- Population Tubulin-Different-Phenotype (%) [2, 9]: 62% and 67%
- Population Apoptotic (%) [3, 4]: 13% and 30%
- Population Fragmented Nuclei (%) [3, 4]: 9% and 15%
- Population Healthy Nuclei (%) [3, 4]: 76% and 67%
- Population Hoechst High Intensity Objects (%) [3, 4]: 0%
- Population Membrane Permeable-Phenotype (%) [3, 4]: 4%
- Population Mitochondria Different-Phenotype (%) [3, 4]: 1%
- Population Mitotic Cells (%) [3, 4]: 86% and 70%
- Population Normal (%) [3, 4]: 99% and 100%
- Population Pyknosed Nuclei (%) [3, 4]: 14% and 16%
- Population Tubulin-Different-Phenotype (%) [3, 4]: 14% and 10%
- Total Cell Count [3, 4]: 249 and 301
- Population Apoptotic (%) [3, 5]: 36% and 44%
- Population Fragmented Nuclei (%) [3, 5]: 23% and 18%
- Population Healthy Nuclei (%) [3, 5]: 65% and 70%
- Population Hoechst High Intensity Objects (%) [3, 5]: 0%
- Population Membrane Permeable-Phenotype (%) [3, 5]: 6% and 3%
- Population Mitochondria Different-Phenotype (%) [3, 5]: 2% and 1%
- Population Mitotic Cells (%) [3, 5]: 63% and 55%
- Population Normal (%) [3, 5]: 99%
- Population Pyknosed Nuclei (%) [3, 5]: 10% and 11%
- Population Tubulin-Different-Phenotype (%) [3, 5]: 32% and 19%
- Total Cell Count [3, 5]: 277 and 316
- Population Apoptotic (%) [3, 6]: 35% and 40%
- Population Fragmented Nuclei (%) [3, 6]: 13% and 19%
- Population Healthy Nuclei (%) [3, 6]: 73% and 66%
- Population Hoechst High Intensity Objects (%) [3, 6]: 0%
- Population Membrane Permeable-Phenotype (%) [3, 6]: 4%
- Population Mitochondria Different-Phenotype (%) [3, 6]: 0% and 2%
- Population Mitotic Cells (%) [3, 6]: 64% and 59%
- Population Normal (%) [3, 6]: 100% and 99%
- Population Pyknosed Nuclei (%) [3, 6]: 13% and 14%
- Population Tubulin-Different-Phenotype (%) [3, 6]: 14% and 13%
- Total Cell Count [3, 6]: 284 and 321
- Population Apoptotic (%) [3, 7]: 30% and 31%
- Population Fragmented Nuclei (%) [3, 7]: 18% and 13%
- Population Healthy Nuclei (%) [3, 7]: 61% and 66%
- Population Hoechst High Intensity Objects (%) [3, 7]: 1% and 2%
- Population Membrane Permeable-Phenotype (%) [3, 7]: 4% and 3%
- Population Mitochondria Different-Phenotype (%) [3, 7]: 3% and 0%
- Population Mitotic Cells (%) [3, 7]: 69% and 68%
- Population Normal (%) [3, 7]: 98% and 97%
- Population Pyknosed Nuclei (%) [3, 7]: 20% and 19%
- Population Tubulin-Different-Phenotype (%) [3, 7]: 32% and 17%
- Total Cell Count [3, 7]: 319 and 392
- Population Apoptotic (%) [3, 8]: 56% and 66%
- Population Fragmented Nuclei (%) [3, 8]: 18% and 25%
- Population Healthy Nuclei (%) [3, 8]: 70% and 65%
- Population Hoechst High Intensity Objects (%) [3, 8]: 0%
- Population Membrane Permeable-Phenotype (%) [3, 8]: 3% and 1%
- Population Mitochondria Different-Phenotype (%) [3, 8]: 0%
- Population Mitotic Cells (%) [3, 8]: 43% and 33%
- Population Normal (%) [3, 8]: 99%
- Population Pyknosed Nuclei (%) [3, 8]: 10% and 9%
- Population Tubulin-Different-Phenotype (%) [3, 8]: 12% and 5%
- Total Cell Count [3, 8]: 314 and 360
- Population Apoptotic (%) [3, 9]: 22% and 29%
- Population Fragmented Nuclei (%) [3, 9]: 17% and 16%
- Population Healthy Nuclei (%) [3, 9]: 66% and 70%
- Population Hoechst High Intensity Objects (%) [3, 9]: 6%
- Population Membrane Permeable-Phenotype (%) [3, 9]: 3% and 2%
- Population Mitochondria Different-Phenotype (%) [3, 9]: 2% and 0%
- Population Mitotic Cells (%) [3, 9]: 77% and 70%
- Population Normal (%) [3, 9]: 93%
- Population Pyknosed Nuclei (%) [3, 9]: 16% and 13%
- Population Tubulin-Different-Phenotype (%) [3, 9]: 33% and 16%
- Total Cell Count [3, 9]: 391 and 463
